From ChEMBL document CHEMBL4321838, “Drug Design Targeting T-Cell Factor-Driven Epithelial-Mesenchymal Transition as a Therapeutic Strategy for Colorectal Cancer” (J Med Chem, 2019)

Assays:
[1] = Drug metabolism in CD-1 mouse active microsomes assessed as CYP450-mediated oxidative phase 1 metabolite formation measured within 30 mins by LC-MS/MS analysis; type: ADME; details: 0.5 h
[2] = Metabolic stability in CD-1 mouse inactive microsomes incubated for 1 hr by LC-MS/MS analysis; type: ADME, Microsome
[3] = Drug metabolism in CD-1 mouse active microsomes assessed as metabolite formation at rate of biphasic kinetics by LC-MS/MS analysis; type: ADME, Microsome
[4] = Drug metabolism in CD-1 mouse active microsomes assessed as CYP450-mediated oxidative phase 1 metabolite formation by LC-MS/MS analysis
[5] = Drug metabolism in CD-1 mouse active microsomes assessed as metabolite formation at rate of first-order kinetics by LC-MS/MS analysis; type: ADME, Microsome
[6] = biological target: DNA topoisomerase 2-alpha (Homo sapiens, UniProt P11388); assay: Inhibition of human topoisomerase 2alpha mediated decatenation at 30 uM using kDNA as susbtrate preincubated for 20 mins followed by substrate and ATP addition and measured after 1 hr by ethidium bromide staining based gel electrophoresis method relative to control
Chain of DNA topoisomerase 2-alpha (P11388 whole entry): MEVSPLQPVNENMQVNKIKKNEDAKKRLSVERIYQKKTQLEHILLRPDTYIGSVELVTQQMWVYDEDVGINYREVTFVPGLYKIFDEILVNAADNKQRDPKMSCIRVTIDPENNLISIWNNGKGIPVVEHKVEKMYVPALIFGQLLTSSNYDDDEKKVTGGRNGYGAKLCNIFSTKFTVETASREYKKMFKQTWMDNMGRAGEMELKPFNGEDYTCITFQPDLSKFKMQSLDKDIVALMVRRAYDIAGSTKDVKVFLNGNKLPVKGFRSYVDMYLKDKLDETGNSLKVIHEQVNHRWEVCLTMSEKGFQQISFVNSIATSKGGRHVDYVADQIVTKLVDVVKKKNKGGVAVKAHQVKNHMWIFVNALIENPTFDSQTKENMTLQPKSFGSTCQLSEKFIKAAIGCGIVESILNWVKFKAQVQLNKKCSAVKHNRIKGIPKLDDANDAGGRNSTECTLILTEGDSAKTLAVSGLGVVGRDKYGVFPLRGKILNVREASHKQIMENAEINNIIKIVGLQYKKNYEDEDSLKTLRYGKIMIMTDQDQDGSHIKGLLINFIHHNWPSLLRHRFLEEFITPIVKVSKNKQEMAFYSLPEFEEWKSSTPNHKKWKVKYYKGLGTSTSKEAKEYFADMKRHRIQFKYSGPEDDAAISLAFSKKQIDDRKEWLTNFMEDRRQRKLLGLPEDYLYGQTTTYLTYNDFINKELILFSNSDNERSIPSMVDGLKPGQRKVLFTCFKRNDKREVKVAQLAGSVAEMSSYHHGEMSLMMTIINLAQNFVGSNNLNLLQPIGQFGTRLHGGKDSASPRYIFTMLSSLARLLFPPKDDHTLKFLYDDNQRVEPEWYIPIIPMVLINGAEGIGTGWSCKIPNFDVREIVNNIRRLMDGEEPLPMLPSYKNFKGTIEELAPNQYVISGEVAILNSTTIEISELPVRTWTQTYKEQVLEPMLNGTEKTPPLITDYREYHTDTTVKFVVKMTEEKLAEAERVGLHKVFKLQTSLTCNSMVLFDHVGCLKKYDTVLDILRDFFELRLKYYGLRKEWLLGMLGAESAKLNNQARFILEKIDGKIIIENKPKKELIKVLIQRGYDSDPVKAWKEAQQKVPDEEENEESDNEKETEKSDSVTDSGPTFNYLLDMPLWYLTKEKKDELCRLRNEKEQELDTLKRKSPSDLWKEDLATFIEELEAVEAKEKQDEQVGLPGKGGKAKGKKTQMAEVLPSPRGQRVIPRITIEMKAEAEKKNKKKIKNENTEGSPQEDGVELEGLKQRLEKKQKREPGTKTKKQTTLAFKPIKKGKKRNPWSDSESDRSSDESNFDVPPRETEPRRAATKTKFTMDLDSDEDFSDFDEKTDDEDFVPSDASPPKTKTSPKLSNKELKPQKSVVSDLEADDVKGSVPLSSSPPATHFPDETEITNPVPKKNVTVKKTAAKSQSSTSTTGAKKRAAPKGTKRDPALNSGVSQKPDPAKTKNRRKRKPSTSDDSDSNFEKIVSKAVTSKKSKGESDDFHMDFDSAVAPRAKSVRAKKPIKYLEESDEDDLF
In short: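 Human TOP2A (3 U) preincubated 20 min at 37 °C with compound at 30 μM in 1.2% DMSO. Reaction started with 2 mM ATP and 35 ng kDNA and run 1 h at 37 °C. Products resolved on 0.8% agarose in TBE with 0.2 μg/mL ethidium bromide; decatenated bands compared with vehicle.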

**Q.** Which Drug metabolism [1] does the source give for CC(=O)Nc1ccc2c(-c3ccsc3)ccnc2c1O here?
**A.** The Drug metabolism was “Metabolite_Detected”.

**Q.** What about the Stability [2] of the same compound?
**A.** Its Stability is “Stable”.

**Q.** And the Drug metabolism [3]?
**A.** Its Drug metabolism is “Metabolite_Detected”.

**Q.** And the Drug metabolism [4]?
**A.** Its Drug metabolism is “Metabolite_Notdetected”.

**Q.** What about the Drug metabolism [5] of the same compound?
**A.** Its Drug metabolism is “Metabolite_Notdetected”.

**Q.** And the inhibition [6]?
**A.** The inhibition was 92%.

**Q.** For CC(=O)Nc1ccc2c(-c3ccccc3)ccnc2c1O, which Stability [2] is on record?
**A.** The Stability was “Stable”.

**Q.** And the Drug metabolism [3]?
**A.** The Drug metabolism was “Metabolite_Detected”.

**Q.** And the Drug metabolism [5]?
**A.** The Drug metabolism was “Metabolite_Notdetected”.

**Q.** What about the inhibition [6] of the same compound?
**A.** The inhibition was 25%.
